{"source": "ChEMBL document CHEMBL1121378", "about": "“Lipophilic and hydrophilic esters of 4-acetyl-2-(2-hydroxyethyl)-5,6-bis(4-chlorophenyl)-2H-pyridazin-3-one as antihypertensive agents” (1980)", "assay_type_in_all_cases": "functional", "key": {"Rattus norvegicus [1]": {"test_system": "Rattus norvegicus", "assay": "Antihypertensive activity in spontaneously hypertensive rats was measured as average blood pressure at 100 mg/kg, p.o. after 24 hours of postdose-2", "conditions": "route oral", "summary_of_the_method": "(§1)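 SHR model with two successive doses, designated dose 1 and dose 2. Group-average blood pressure in mmHg was recorded before dosing and at 4 h and 24 h after each dose. The route is oral unless marked intra-arterial or subcutaneous. A table footnote marks doses that gave no significant lowering at 4 or 24 h postdose.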"}, "Rattus norvegicus [2]": {"test_system": "Rattus norvegicus", "assay": "Antihypertensive activity in spontaneously hypertensive rats was measured as average blood pressure at 12 mg/kg, p.o. before predose", "conditions": "route oral", "summary_of_the_method": "as §1"}, "Rattus norvegicus [3]": {"test_system": "Rattus norvegicus", "assay": "Antihypertensive activity in spontaneously hypertensive rats was measured as average blood pressure at 12 mg/kg, p.o. after 4 hours of postdose-1", "conditions": "route oral", "summary_of_the_method": "as §1"}, "Rattus norvegicus [4]": {"test_system": "Rattus norvegicus", "assay": "Antihypertensive activity in spontaneously hypertensive rats was measured as average blood pressure at 4 mg/kg, po before predose", "summary_of_the_method": "as §1"}, "Rattus norvegicus [5]": {"test_system": "Rattus norvegicus", "assay": "Antihypertensive activity in spontaneously hypertensive rats was measured as average blood pressure at 100 mg/kg, p.o. after 4 hours of postdose-2", "conditions": "route oral", "summary_of_the_method": "as §1"}, "Rattus norvegicus [6]": {"test_system": "Rattus norvegicus", "assay": "Antihypertensive activity in spontaneously hypertensive rats was measured as average blood pressure at 4 mg/kg, p.o. after 4 hours of postdose-2", "conditions": "route oral", "summary_of_the_method": "as §1"}, "Rattus norvegicus [7]": {"test_system": "Rattus norvegicus", "assay": "Antihypertensive activity in spontaneously hypertensive rats was measured as average blood pressure at 100 mg/kg, p.o. before predose", "conditions": "route oral", "summary_of_the_method": "as §1"}, "Rattus norvegicus [8]": {"test_system": "Rattus norvegicus", "assay": "Antihypertensive activity in spontaneously hypertensive rats was measured as average blood pressure at 100 mg/kg, p.o. after 4 hours of postdose-1", "conditions": "route oral", "summary_of_the_method": "as §1"}, "Rattus norvegicus [9]": {"test_system": "Rattus norvegicus", "assay": "Antihypertensive activity in spontaneously hypertensive rats was measured as average blood pressure at 12 mg/kg, p.o. after 24 hours of postdose-1", "conditions": "route oral", "summary_of_the_method": "as §1"}, "Rattus norvegicus [10]": {"test_system": "Rattus norvegicus", "assay": "Antihypertensive activity in spontaneously hypertensive rats was measured as average blood pressure at 12 mg/kg, p.o. after 24 hours of postdose-2", "conditions": "route oral", "summary_of_the_method": "as §1"}, "Rattus norvegicus [11]": {"test_system": "Rattus norvegicus", "assay": "Antihypertensive activity in spontaneously hypertensive rats was measured as average blood pressure at 4 mg/kg, po after 24 hours of postdose-1", "summary_of_the_method": "as §1"}, "Rattus norvegicus [12]": {"test_system": "Rattus norvegicus", "assay": "Antihypertensive activity in spontaneously hypertensive rats was measured as average blood pressure at 100 mg/kg, p.o. after 24 hours of postdose-1", "conditions": "route oral", "summary_of_the_method": "as §1"}, "Rattus norvegicus [13]": {"test_system": "Rattus norvegicus", "assay": "Antihypertensive activity in spontaneously hypertensive rats was measured as average blood pressure at 12 mg/kg, p.o. after 4 hours of postdose-2", "conditions": "route oral", "summary_of_the_method": "as §1"}, "Rattus norvegicus [14]": {"test_system": "Rattus norvegicus", "assay": "Antihypertensive activity in spontaneously hypertensive rats was measured as average blood pressure at 4 mg/kg, p.o. after 4 hours of postdose-1", "conditions": "route oral", "summary_of_the_method": "as §1"}, "Rattus norvegicus [15]": {"test_system": "Rattus norvegicus", "assay": "Antihypertensive activity in spontaneously hypertensive rats was measured as average blood pressure at 4 mg/kg, p.o. after 24 hours of postdose-2", "conditions": "route oral", "summary_of_the_method": "as §1"}}}
{"smiles": "CC(=O)c1c(-c2ccc(Cl)cc2)c(-c2ccc(Cl)cc2)nn(CCOC(=O)CN)c1=O.Cl", "values": [{"measurement": "BP", "setting": "Rattus norvegicus [1]", "result": 166, "unit": "mmHg"}, {"measurement": "BP", "setting": "Rattus norvegicus [2]", "result": 199, "unit": "mmHg"}, {"measurement": "BP", "setting": "Rattus norvegicus [3]", "result": 164, "unit": "mmHg"}, {"measurement": "BP", "setting": "Rattus norvegicus [4]", "result": 184, "unit": "mmHg"}, {"measurement": "BP", "setting": "Rattus norvegicus [5]", "result": 124, "unit": "mmHg"}, {"measurement": "BP", "setting": "Rattus norvegicus [6]", "result": 161, "unit": "mmHg"}, {"measurement": "BP", "setting": "Rattus norvegicus [7]", "result": 178, "unit": "mmHg"}, {"measurement": "BP", "setting": "Rattus norvegicus [8]", "result": 138, "unit": "mmHg"}, {"measurement": "BP", "setting": "Rattus norvegicus [9]", "result": 161, "unit": "mmHg"}, {"measurement": "BP", "setting": "Rattus norvegicus [10]", "result": 164, "unit": "mmHg"}, {"measurement": "BP", "setting": "Rattus norvegicus [11]", "result": 189, "unit": "mmHg"}, {"measurement": "BP", "setting": "Rattus norvegicus [12]", "result": 131, "unit": "mmHg"}, {"measurement": "BP", "setting": "Rattus norvegicus [13]", "result": 153, "unit": "mmHg"}, {"measurement": "BP", "setting": "Rattus norvegicus [14]", "result": 162, "unit": "mmHg"}, {"measurement": "BP", "setting": "Rattus norvegicus [15]", "result": 175, "unit": "mmHg"}]}
